Laboratory results reported in ChEMBL document CHEMBL4765486, “Novel Nonsecosteroidal Vitamin D Receptor Modulator Combined with Gemcitabine Enhances Pancreatic Cancer Therapy through Remodeling of the Tumor Microenvironment” (J Med Chem, 2021).
pIC50: −log10 of the molar value. Active and inactive are the calls of the source. Unless noted, the calls are words filed in the database; no cut-off is given here.

Columns and labels:
[1] = test system: DSL-6A/C1; conditions: Rattus norvegicus, dose 100.0 mg/kg, time 12.0 day
[2] = test system: LTC-14; assay: Inhibition of rat LTC-14 cells activation assessed as inhibition of Periodin-mRNA expression at 0.5 uM treated under conditioned media of DSL-6A/C1 cells for 24 hrs by q-PCR analysis; assay type: functional, cell-based
Method in brief: (§1)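 LTC-14 PSCs were exposed for 24 h to conditioned medium from rat DSL-6A/C1 cancer cells containing compound at 0.5 μM. Pdgfa, Pdgfb, Fgf2, Hgf and Periodin mRNA were quantified by RT-qPCR. Three repeats, mean ± SD versus CM alone.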

[3] = test system: LTC-14; assay: Inhibition of rat LTC-14 cells interaction with DSL-6A/C1 cells in conditioned media assessed as inhibition of PDGF-A protein expression at 0.5 uM measured after 24 hrs by Western blot analysis; assay type: functional, cell-based
Method in brief: (§2)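 LTC-14 cells were treated for 24 h with DSL-6A/C1 conditioned medium plus compound (0.5 μM). Proteins were separated on 10% SDS-PAGE, transferred to PVDF and probed with rabbit anti-PDGF-A or anti-POSTN, with β-actin as loading reference.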

[4] = test system: DSL-6A/C1; assay: Antiproliferative activity against rat DSL-6A/C1 cells assessed as reduction in cell viability at 0.5 uM incubated for 24 hrs compound treated LTC-14-CM cells by MTT assay; assay type: functional, cell-based
Method in brief: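 LTC-14 PSCs were pretreated with compound for 24 h. Their collected supernatant was used to culture DSL-6A/C1 cells, and proliferation was read by MTT: 4 h incubation with MTT (5 mg/mL stock), absorbance at 570 nm. Run in triplicate, compared with untreated PSC-CM.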

[5] = test system: LTC-14; assay: Inhibition of rat LTC-14 cells activation assessed as inhibition of Fgf mRNA expression at 0.5 uM treated under conditioned media of DSL-6A/C1 cells for 24 hrs by q-PCR analysis; assay type: functional, cell-based
Method in brief: as §1

[6] = Cytotoxicity against rat LTC-14 cells assessed as reduction in cell proliferation incubated for 24 hrs by MTT assay; assay type: cell-based; conditions: LTC-14, 24 h
[7] = target: T1, Vitamin D3 receptor (Homo sapiens) (UniProt P11473); assay: Agonist activity at VDR (unknown origin) expressed in HEK293 cells co-transfected with pGL4.27-SPP3-Luc and CMV-hRXRalpha and pCMX-Renilla plasmids after 24 hrs by dual luciferase reporter gene assay; assay type: cell-based; conditions: filed as agonist, dose 0.0001-1 µM
T1 sequence (whole entry): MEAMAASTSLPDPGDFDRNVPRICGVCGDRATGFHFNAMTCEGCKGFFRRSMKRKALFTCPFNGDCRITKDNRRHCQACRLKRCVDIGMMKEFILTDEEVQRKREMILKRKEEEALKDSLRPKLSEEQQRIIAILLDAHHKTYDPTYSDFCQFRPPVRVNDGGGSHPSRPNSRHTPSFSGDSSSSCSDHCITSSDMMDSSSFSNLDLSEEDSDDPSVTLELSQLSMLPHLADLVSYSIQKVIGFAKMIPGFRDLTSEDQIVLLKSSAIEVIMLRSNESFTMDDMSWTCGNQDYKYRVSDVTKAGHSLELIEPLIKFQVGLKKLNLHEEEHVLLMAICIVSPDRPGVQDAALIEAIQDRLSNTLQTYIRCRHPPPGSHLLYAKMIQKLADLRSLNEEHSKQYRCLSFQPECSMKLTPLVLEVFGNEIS
Method in brief: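 HEK293 cells in 48-well plates were transfected per well with 40 ng TK-Spp×3-LUC reporter, 20 ng pCMX-Renilla, 30 ng pENTER-CMV-hRXRα and 100 ng pCMX-VDR using Lipofectamine 2000. Compounds were added 8 h post-transfection, and dual-luciferase activity was read 24 h later. Firefly signal was normalised to Renilla. The experiment was run three times.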

[8] = Cytotoxicity against rat DSL-6A/C1 cells assessed as reduction in cell proliferation at 0.5 uM incubated for 24 hrs by MTT assay; assay type: cell-based; conditions: dsl-6a/c1, 24 h
[9] = test system: LTC-14; assay: Inhibition of rat LTC-14 cells activation assessed decrease in TGF-beta1 induced Acta2 mRNA expression at 0.5 uM incubated for 24 hrs by q-PCR analysis; assay type: functional, cell-based
Method in brief: (§3)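 Immortalized rat PSC line LTC-14, about 1×10^5 cells per well, was grown 24 h at 37 °C in 5% CO2. Cells then received compound (0.5 μM) plus TGF-β1 for 24 h; TGF-β1 is stated as 0.5 ng/mL in the text and 5 ng/mL in the methods. Col1a1 and Acta2 mRNA were measured by RT-qPCR. Mean ± SD versus TGF-β1 alone.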

[10] = test system: DSL-6A/C1; assay: Antiproliferative activity against rat DSL-6A/C1 cells assessed as reduction in cell viability at 0.5 uM treated with conditioned media of LTC-14 cells for 24 hrs by MTT assay; assay type: functional, cell-based
Method in brief: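 Rat pancreatic cancer DSL-6A/C1 cells were cultured in supernatant from LTC-14 PSCs (PSC-CM) with compound added at 0.5 μM for 24 h. Viability was then read by MTT: 4 h incubation with MTT (5 mg/mL stock), absorbance at 570 nm. Run in triplicate, compared with PSC-CM alone.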

[11] = test system: LTC-14; assay: Inhibition of rat LTC-14 cells activation assessed decrease in TGF-beta1 induced collagen 1 protein expression at 0.5 uM incubated for 24 hrs by Western blot analysis; assay type: functional, cell-based
Method in brief: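 LTC-14 cells were treated for 24 h with compound (0.5 μM) plus TGF-β1 (0.5 ng/mL in the text, 5 ng/mL in the methods). Lysates were run on 10% SDS-PAGE, transferred to PVDF and probed with rabbit anti-collagen I, with β-actin as reference. Bands were quantified by densitometry versus TGF-β1 alone.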

[12] = test system: LTC-14; assay: Inhibition of rat LTC-14 cell activation assessed decrease in TGF-beta1 induced Colla1 mRNA expression at 0.5 uM incubated for 24 hrs by q-PCR analysis; assay type: functional
Method in brief: as §3

[13] = test system: Mus musculus; assay: Inhibition of GFP-tagged rat LTC-14 cells activation in BALB/c nude mouse xenografted along with luciferase-tagged DSL-6A/C1-Luc cells assessed as reduction in alpha-smooth muscle actin expression in tumor at 500 ug/kg, ip administered once every 3 days for 12 days coadministered with gemcitabine at 100 mg/kg by DAPI staining based laser confocal scanning microscopy; assay type: functional, organism-based; conditions: dose 500.0 µg/kg, time 12.0 day
Method in brief: (§4)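 Tumours were taken from orthotopic co-inoculated nude mice given gemcitabine 100 mg/kg plus compound (500 μg/kg) or calcipotriol (60 μg/kg) ip for 12 days. Sections were fixed in 4% PFA, permeabilised with 0.5% Triton X-100 and blocked in 5% BSA. They were incubated with anti-α-SMA overnight at 4 °C, then an Alexa Fluor 594 secondary for 1 h at 37 °C, DAPI-counterstained and imaged by confocal microscopy.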

[14] = test system: LTC-14; assay: Inhibition of rat LTC-14 cells activation assessed as inhibition of PDGFA mRNA expression at 0.5 uM treated under conditioned media of DSL-6A/C1 cells for 24 hrs by q-PCR analysis; assay type: functional, cell-based
Method in brief: as §1

[15] = test system: LTC-14; assay: Inhibition of rat LTC-14 cells activation assessed as reduction in ECM deposition resulting in doxorubicin accumulation in PSC spheres pretreated with compounds followed by doxorubicin addition by laser confocal microscopy analysis; assay type: functional, cell-based
Method in brief: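 LTC-14 cells were grown in 3D culture to form PSC spheres and treated with compounds. Fluorescent doxorubicin was then added, and its penetration into the spheres was imaged by laser confocal microscopy. Three repeats, versus untreated control.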

[16] = target: T1, Vitamin D3 receptor (Homo sapiens); assay: Binding affinity to VDR (unknown origin) at 1 uM by fluorescence polarization assay relative to calcipotriol
Method in brief: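 PolarScreen VDR competitor fluorescence polarization assay with compounds at 1 μM in triplicate. Read-out used 535 nm excitation and 590 nm emission filters.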

[17] = target: T2, Vitamin D3 receptor (Homo sapiens, UniProt P11473); assay: Binding affinity to VDR (unknown origin) by fluorescence polarization assay
T2 sequence (P11473 whole entry): T1 sequence (whole entry)
Method in brief: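 Competitive VDR binding was measured by PolarScreen fluorescence polarization, in triplicate.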

[18] = test system: LTC-14; assay: Inhibition of rat LTC-14 cells interaction with DSL-6A/C1 cells in conditioned media assessed as inhibition of POSTN protein expression at 0.5 uM measured after 24 hrs by Western blot analysis; assay type: functional, cell-based
Method in brief: as §2

[19] = test system: DSL-6A/C1; assay: Potentiation of gemcitabine-induced antitumor activity against luciferase-tagged rat DSL-6A/C1 cells and GFP-tagged LTC-14 cells co-inoculated in orthotropic xenograft BALB/c nude mouse model of pancreatic cancer assessed as reduction in tumor volume at 500 ug/kg, ip administered once every 3 days for 12 days coadministered with gemcitabine at 100 mg/kg and measured after 3 days post last dose by IVIS optical imaging analysis; assay type: functional, organism-based; conditions: dose 500.0 µg/kg, time 12.0 day
Method in brief: (§5)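 DSL-6A/C1-luci and LTC-14-GFP cells were co-inoculated orthotopically into the pancreas of nude mice, n=5 per group. Treatment began 7 days after grafting (methods) or 14 days (text). Gemcitabine 100 mg/kg ip every 3 days, alone or with compound 500 μg/kg or calcipotriol 60 μg/kg in ethanol/polyoxyethylene castor oil/saline (1:1:18), for 12 days. Tumour growth was followed by bioluminescence imaging.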

[20] = test system: LTC-14; assay: Inhibition of rat LTC-14 cells activation assessed as inhibition of Hgf mRNA expression at 0.5 uM treated under conditioned media of DSL-6A/C1 cells for 24 hrs by q-PCR analysis; assay type: functional, cell-based
Method in brief: as §1

[21] = test system: LTC-14; assay: Inhibition of rat LTC-14 cells activation assessed as inhibition of PDGFB mRNA expression at 0.5 uM treated under conditioned media of DSL-6A/C1 cells for 24 hrs by q-PCR analysis; assay type: functional, cell-based
Method in brief: as §1

[22] = test system: DSL-6A/C1; assay: Potentiation of gemcitabine-induced antitumor activity against rat DSL-6A/C1-Luc cells and LTC-14-GFP cells co-inoculated in orthotropic xenograft BALB/c nude mouse model of pancreatic cancer assessed as reduction in tumor volume at 60 ug/kg, ip administered once every 3 days for 12 days coadministered with gemcitabine at 100 mg/kg and measured after 3 days post last dose by IVIS optical imaging analysis; assay type: functional, organism-based; conditions: dose 60.0 µg/kg, time 12.0 day
Method in brief: as §5

[23] = test system: Mus musculus; assay: Inhibition of GFP-tagged rat LTC-14 cells activation in BALB/c nude mouse xenografted along with luciferase-tagged DSL-6A/C1-Luc cells assessed as reduction in alpha-smooth muscle actin expression in tumor at 60 ug/kg, ip administered once every 3 days for 12 days coadministered with gemcitabine at 100 mg/kg and measured after 3 days post last dose and by DAPI staining based laser confocal scanning microscopy; assay type: functional, organism-based; conditions: dose 60.0 µg/kg, time 12.0 day
Method in brief: as §4

SMILES | inhibition [2] | inhibition [3] | Activity [4] | inhibition [5] | pIC50 [6] | Activity [7] | Activity [8] | inhibition [9] | Activity [10] | inhibition [11] | inhibition [12] | inhibition [13] | inhibition [14] | inhibition [15] | RBA ([16]; filed as agonist) | pIC50 [17] | inhibition [18] | TGI [19] | inhibition [20] | inhibition [21] | other results
Nc1ccn([C@@H]2O[C@H](CO)[C@@H](O)C2(F)F)c(=O)n1 | – | – | – | – | – | – | – | – | – | – | – | – | – | – | – | – | – | – | – | – | TGI [1]: inactive
CCn1cc(C(CC)(CC)c2ccc(OCC(C)O)c(C)c2)cc1C(=O)NCC(O)CO (stereo not drawn) | Active | Active | Active | Active | < 5.00 | Dose-dependent effect | Non-Toxic | Active | inactive | Active | Active | Active | Active | Active | 86% | 7.09 | Active | Active | Active | Active | –
CCn1c(C(=O)NCCN2CCCCC2)ccc1C(CC)(CC)c1ccc(OCCC(C)(C)O)c(C)c1 | Active | – | – | Active | < 5.00 | – | Non-Toxic | Active | – | Active | Active | – | Active | – | – | – | – | – | Active | Active | RBA [16]: 24%
CCn1c(C(=O)NCCN2CCN(C)CC2)ccc1C(CC)(CC)c1ccc(OCCC(C)(C)O)c(C)c1 | Active | Active | – | Active | < 5.00 | – | Non-Toxic | Active | – | Active | Active | – | Active | – | 68% | – | Active | – | Active | Active | –
C=C1/C(=C/C=C2\CCC[C@]3(C)[C@@H]([C@H](C)/C=C/[C@@H](O)C4CC4)CC[C@@H]23)C[C@@H](O)C[C@@H]1O | – | – | – | – | < 5.00 | Dose-dependent effect | Non-Toxic | Active | – | Active | Active | – | – | – | – | – | – | – | – | – | Activity [22]: Active; inhibition [23]: Active
CCN(CC)CCCNC(=O)c1ccc(C(CC)(CC)c2ccc(OCCC(C)(C)O)c(C)c2)n1CC | Active | Active | Active | Active | < 5.00 | Dose-dependent effect | Non-Toxic | Active | inactive | Active | Active | Active | Active | Active | 85% | 7.03 | Active | Active | Active | Active | –
